From ChEMBL document CHEMBL5252603, “Discovery of 2-aminoquinolone acid derivatives as potent inhibitors of SARS-CoV-2” (Bioorg Med Chem Lett, 2023)

Assays:
[1] = tested on: Vero; assay: Cytotoxicity against african green monkey Vero cells; format: toxicity, cell-based; conditions: chlorocebus sabaeus
Outline: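 Uninfected Vero cells were tested in parallel with the antiviral immunocytochemistry assay. CC50 was derived from at least two independent experiments.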

[2] = tested on: SARS-CoV-2; assay: Antiviral activity against Severe acute respiratory syndrome coronavirus 2 infected in Vero cells; format: functional, organism-based; conditions: Severe acute respiratory syndrome coronavirus 2, Vero
[3] = Selectivity index, ratio of CC50 for african green monkey Vero cells to EC50 for Severe acute respiratory syndrome coronavirus 2; format: toxicity; conditions: read-out: Ratio CC50/EC50
[4] = biological target: CYP3A4 (Homo sapiens, UniProt P08684); assay: Inhibition of human CYP3A4 at 10 uM relative to control; format: ADME
[5] = tested on: L929; assay: Cytotoxicity against mouse L929 cells; format: toxicity, cell-based
Outline: (§1)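 Cell viability was measured by the EZ-Cytox assay, with CC50 as the read-out. Cell lines: HFL-1, human embryonic lung; L929, mouse fibroblast; NIH 3T3, mouse embryonic fibroblast; CHO-K1, Chinese hamster ovary.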

[6] = biological target: CYP2D6 (Homo sapiens, UniProt P10635); assay: Inhibition of human CYP2D6 at 10 uM relative to control; format: ADME
[7] = biological target: CYP2C9 (Homo sapiens, UniProt P11712); assay: Inhibition of human CYP2C9 at 10 uM relative to control; format: ADME
[8] = Microsomal stability in dog liver microsomes assessed as compound remaining after 30 mins in presence of NADPH; format: ADME, Canis lupus familiaris, Microsome; conditions: read-out: Stability
[9] = tested on: CHO-K1; assay: Cytotoxicity against CHO-K1 cells; format: toxicity, cell-based, Cricetulus griseus; conditions: chinese hamster; outline: as §1
[10] = Microsomal stability in human liver microsomes assessed as compound remaining after 30 mins in presence of NADPH; format: ADME, Microsome; conditions: read-out: Stability
[11] = Microsomal stability in mouse liver microsomes assessed as compound remaining after 30 mins in presence of NADPH; format: ADME, Microsome; conditions: read-out: Stability
[12] = tested on: NIH3T3; assay: Cytotoxicity against mouse NIH3T3 cells; format: toxicity, cell-based; outline: as §1
[13] = biological target: Voltage-gated inwardly rectifying potassium channel KCNH2 (Homo sapiens, UniProt Q12809); assay: Binding affinity to human ERG; format: toxicity
Outline: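 hERG fluorescence polarization ligand-binding assay; IC50 read-out.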

[14] = biological target: T1, CYP1A2 (Homo sapiens, UniProt P05177); assay: Inhibition of human CYP1A2 at 10 uM relative to control; format: ADME
T1 sequence (P05177 whole entry): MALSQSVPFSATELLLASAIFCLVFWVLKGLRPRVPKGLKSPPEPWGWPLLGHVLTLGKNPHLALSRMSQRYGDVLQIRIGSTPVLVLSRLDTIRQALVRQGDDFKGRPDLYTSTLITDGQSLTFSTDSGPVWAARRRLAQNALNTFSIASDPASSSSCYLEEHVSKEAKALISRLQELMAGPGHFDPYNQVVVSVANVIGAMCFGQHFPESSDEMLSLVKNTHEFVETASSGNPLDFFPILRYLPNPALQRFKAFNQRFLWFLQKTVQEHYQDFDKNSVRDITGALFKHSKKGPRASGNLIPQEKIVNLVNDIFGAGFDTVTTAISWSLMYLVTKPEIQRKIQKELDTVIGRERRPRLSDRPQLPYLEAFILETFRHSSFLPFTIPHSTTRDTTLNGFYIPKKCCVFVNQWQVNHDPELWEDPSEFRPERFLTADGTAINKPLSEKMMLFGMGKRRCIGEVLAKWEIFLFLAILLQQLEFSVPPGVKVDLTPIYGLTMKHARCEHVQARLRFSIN

[15] = Microsomal stability in rat liver microsomes assessed as compound remaining after 30 mins in presence of NADPH; format: ADME, Microsome; conditions: read-out: Stability
[16] = biological target: CYP2C19 (Homo sapiens, UniProt P33261); assay: Inhibition of human CYP2C19 at 10 uM relative to control; format: ADME
[17] = tested on: HFL1; assay: Cytotoxicity against human HFL1 cells; format: toxicity, cell-based; outline: as §1

Chain of CYP3A4 (P08684 whole entry): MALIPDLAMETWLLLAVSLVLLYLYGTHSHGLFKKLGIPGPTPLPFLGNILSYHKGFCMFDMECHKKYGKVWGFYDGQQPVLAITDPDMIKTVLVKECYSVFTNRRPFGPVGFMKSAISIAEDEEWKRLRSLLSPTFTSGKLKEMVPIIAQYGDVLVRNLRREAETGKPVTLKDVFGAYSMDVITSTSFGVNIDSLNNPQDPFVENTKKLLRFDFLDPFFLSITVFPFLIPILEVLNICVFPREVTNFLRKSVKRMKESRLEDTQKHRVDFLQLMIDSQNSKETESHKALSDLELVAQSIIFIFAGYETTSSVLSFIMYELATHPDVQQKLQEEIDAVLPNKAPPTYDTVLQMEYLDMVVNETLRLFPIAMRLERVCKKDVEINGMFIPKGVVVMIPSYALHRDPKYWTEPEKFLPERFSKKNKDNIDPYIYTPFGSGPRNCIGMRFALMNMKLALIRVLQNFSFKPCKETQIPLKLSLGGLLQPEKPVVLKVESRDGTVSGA
Chain of CYP2D6 (P10635 whole entry): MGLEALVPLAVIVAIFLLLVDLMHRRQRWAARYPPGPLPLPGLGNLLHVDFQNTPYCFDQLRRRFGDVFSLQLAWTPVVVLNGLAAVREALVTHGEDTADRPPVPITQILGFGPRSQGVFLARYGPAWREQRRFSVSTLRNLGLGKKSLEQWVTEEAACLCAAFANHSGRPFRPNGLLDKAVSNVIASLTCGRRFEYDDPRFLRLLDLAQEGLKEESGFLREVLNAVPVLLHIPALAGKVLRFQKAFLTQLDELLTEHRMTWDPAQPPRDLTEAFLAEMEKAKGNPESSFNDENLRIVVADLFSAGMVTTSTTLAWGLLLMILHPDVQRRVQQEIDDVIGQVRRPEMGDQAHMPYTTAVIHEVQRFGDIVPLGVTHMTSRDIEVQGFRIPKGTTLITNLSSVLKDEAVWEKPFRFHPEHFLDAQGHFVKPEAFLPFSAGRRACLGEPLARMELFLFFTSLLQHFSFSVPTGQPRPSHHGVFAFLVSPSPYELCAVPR
Chain of CYP2C9 (P11712 whole entry): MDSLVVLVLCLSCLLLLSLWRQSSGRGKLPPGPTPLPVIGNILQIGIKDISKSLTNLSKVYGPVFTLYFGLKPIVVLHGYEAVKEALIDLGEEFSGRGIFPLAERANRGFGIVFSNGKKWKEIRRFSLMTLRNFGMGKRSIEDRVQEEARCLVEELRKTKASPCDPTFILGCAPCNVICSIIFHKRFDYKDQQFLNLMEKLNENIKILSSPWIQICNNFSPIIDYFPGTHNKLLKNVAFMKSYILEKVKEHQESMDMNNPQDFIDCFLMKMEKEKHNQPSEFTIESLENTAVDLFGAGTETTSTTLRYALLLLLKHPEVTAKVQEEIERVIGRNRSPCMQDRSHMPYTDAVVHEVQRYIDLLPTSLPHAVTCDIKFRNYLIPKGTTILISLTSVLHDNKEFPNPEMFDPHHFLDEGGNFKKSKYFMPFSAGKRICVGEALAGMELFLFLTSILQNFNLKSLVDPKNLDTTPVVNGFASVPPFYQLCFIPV
Chain of CYP2C19 (P33261 whole entry): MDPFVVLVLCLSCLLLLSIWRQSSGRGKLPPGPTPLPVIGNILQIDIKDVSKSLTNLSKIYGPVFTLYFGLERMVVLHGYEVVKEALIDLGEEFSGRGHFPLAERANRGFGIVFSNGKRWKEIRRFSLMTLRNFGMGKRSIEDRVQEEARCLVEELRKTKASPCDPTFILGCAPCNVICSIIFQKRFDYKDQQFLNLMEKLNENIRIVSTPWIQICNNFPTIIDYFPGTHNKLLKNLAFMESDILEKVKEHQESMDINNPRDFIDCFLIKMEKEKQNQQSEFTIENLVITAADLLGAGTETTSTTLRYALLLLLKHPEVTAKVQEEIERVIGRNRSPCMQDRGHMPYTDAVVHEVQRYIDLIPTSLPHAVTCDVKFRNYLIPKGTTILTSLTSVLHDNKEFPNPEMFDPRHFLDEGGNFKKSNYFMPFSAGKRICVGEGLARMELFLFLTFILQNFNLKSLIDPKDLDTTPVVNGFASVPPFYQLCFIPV
Chain of Voltage-gated inwardly rectifying potassium channel KCNH2 (Q12809 whole entry): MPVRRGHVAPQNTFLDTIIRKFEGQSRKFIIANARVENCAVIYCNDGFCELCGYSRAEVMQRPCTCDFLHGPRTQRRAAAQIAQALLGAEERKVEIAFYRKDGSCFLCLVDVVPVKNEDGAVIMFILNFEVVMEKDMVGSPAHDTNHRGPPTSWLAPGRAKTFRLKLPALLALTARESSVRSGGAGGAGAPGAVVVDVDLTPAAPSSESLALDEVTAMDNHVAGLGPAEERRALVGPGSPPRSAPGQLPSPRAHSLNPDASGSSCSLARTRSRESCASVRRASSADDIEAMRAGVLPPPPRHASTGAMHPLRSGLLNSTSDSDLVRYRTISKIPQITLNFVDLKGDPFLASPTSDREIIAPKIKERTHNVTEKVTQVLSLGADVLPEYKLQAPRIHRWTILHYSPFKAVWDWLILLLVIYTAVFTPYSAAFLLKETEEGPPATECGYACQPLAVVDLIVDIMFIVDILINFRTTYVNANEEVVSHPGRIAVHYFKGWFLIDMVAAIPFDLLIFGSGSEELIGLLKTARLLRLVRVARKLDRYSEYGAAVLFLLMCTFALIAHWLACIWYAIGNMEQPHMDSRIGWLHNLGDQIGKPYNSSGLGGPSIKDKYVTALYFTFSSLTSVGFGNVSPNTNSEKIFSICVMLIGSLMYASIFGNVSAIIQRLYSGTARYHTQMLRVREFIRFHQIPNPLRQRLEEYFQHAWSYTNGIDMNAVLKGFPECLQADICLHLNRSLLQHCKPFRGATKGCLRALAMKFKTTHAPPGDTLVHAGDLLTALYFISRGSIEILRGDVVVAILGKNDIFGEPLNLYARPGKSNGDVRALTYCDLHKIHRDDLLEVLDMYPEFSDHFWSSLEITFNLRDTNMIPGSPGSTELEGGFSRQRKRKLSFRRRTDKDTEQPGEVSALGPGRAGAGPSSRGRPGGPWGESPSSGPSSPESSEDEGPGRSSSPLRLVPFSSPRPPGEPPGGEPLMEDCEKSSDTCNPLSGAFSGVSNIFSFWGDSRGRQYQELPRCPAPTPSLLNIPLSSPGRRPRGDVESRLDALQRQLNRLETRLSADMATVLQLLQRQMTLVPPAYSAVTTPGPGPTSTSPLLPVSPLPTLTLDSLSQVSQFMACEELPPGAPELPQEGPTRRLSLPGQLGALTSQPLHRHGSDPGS

Compound	CC50 [1] [µM]	EC50 [2] [µM]	selectivity ratio [3]	other results
CCC(CC)COC(=O)[C@H](C)N[P@](=O)(OC[C@H]1O[C@@](C#N)(c2ccc3c(N)ncnn23)[C@H](O)[C@@H]1O)Oc1ccccc1	> 25			
CC(C)(C)[C@H](NC(=O)C(F)(F)F)C(=O)N1C[C@H]2[C@@H]([C@H]1C(=O)N[C@H](C#N)C[C@@H]1CCNC1=O)C2(C)C	> 25			
COC(=O)c1c([S+](C)[O-])[nH]c2cc(Cl)ccc2c1=O (stereo not drawn)	12	9.4	1.3	
CN(C)CCCNc1[nH]c2cc(Cl)ccc2c(=O)c1C(=O)O	> 25	> 25	1	
O=C(O)c1c(Nc2cccc(F)c2)[nH]c2cc(Cl)ccc2c1=O	> 25	1.5	16	inhibition at 10 µM [4]: < 1%; CC50 [5]: > 100 µM; inhibition at 10 µM [6]: 3%; inhibition at 10 µM [7]: 59%; remaining at 0.5 h [8]: 65%; CC50 [9]: 55 µM; remaining at 0.5 h [10]: 62%; remaining at 0.5 h [11]: 24%; CC50 [12]: 67 µM; IC50 [13]: > 100 µM; inhibition at 10 µM [14]: 72%; remaining at 0.5 h [15]: 14%; inhibition at 10 µM [16]: 9%; CC50 [17]: 48 µM
O=C(O)c1c(Nc2cccc(F)c2)[nH]c2ccccc2c1=O	> 25	4	6.2	
O=C(O)c1c(Nc2cccc(F)c2)[nH]c2ccc(Cl)cc2c1=O	> 25	1.5	17	
O=c1cc(Nc2cccc(F)c2)[nH]c2cc(F)c(F)cc12	> 25	> 25	1	
COC(=O)c1c([S+](C)[O-])[nH]c2ccccc2c1=O (stereo not drawn)	> 25	13.4	1.9	
COc1ccc2[nH]c(Nc3cccc(F)c3)c(C(=O)O)c(=O)c2c1	> 25	3.3	7.6	
CNC(=O)c1c(Nc2cccc(F)c2)[nH]c2cc(Cl)ccc2c1=O	> 25	7.9	3.2	
O=C(O)c1c(Nc2ccc(F)cc2)[nH]c2ccc(Cl)cc2c1=O	> 25	2.8	8.9	
O=C(O)c1c(Nc2cccc(F)c2)[nH]c2cc(F)c(F)cc2c1=O	> 25	3.3	7.5	
O=C(O)c1c(Nc2ccc(F)cc2)[nH]c2cc(F)c(F)cc2c1=O	> 25	3.5	7.2	
O=C(O)c1c(NC2CCCCC2)[nH]c2cc(Cl)ccc2c1=O	> 25	4.4	5.7	
CCN(CC)CCCC(C)Nc1ccnc2cc(Cl)ccc12 (stereo not drawn) [CHLOROQUINE]	> 25	8.2	3	
